Like-named read-outs stand apart in the source and are kept apart here. Where a SMILES comes first, the peptide text is derived from it. The star is where a group is joined. Dansyl = CN(C)c1cccc2c(S(=O)(=O)*)cccc12
Experiments:
FTase·I2 complex = FTase·I2 complex (Rattus norvegicus, UniProt Q02293+Q04631); test: Peptide binding affinity by fluorescence anisotropy
[1] = target: T1, protein farnesyltransferase (FTase) (Rattus norvegicus, UniProt Q02293+Q04631); assay type: biochemical; details: single-turnover only (STO) peptides, initial library, 0.4–0.8 μM FTase, 50–100 μM dansylated peptide, 0.1–0.2 μM FPP, 50 mM HEPPSO pH 7.8, 5 mM MgCl2, 2 mM TCEP, 25 °C
Outline: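 Stopped-flow, pre-mix levels: FTase (0.8–1.6 μM) with FPP (0.2–0.4 μM) in HEPPSO pH 7.8, MgCl2, TCEP, plus a phosphate mop (PNPase 0.5 units mL−1, 15 mM 7-methylguanosine). This is mixed 1:1 with dansylated peptide (100 or 200 μM) containing MDCC-labelled A197C PBP (5–10 μM), inorganic pyrophosphatase and the mop. Emission is followed at 450 nm, and a single-exponential fit gives kfarn.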

[2] = target: T1, protein farnesyltransferase (FTase); test: Steady state continuous dansyl fluorescence assay, kcat/Km peptide; assay type: biochemical; details: multiple-turnover substrates, 25 °C; for kcat/KM^peptide: targeted library, dansyl fluorescence; for kcat/Km: initial library, 10 μM FPP, 0.4–10 μM dansylated peptide, 25–300 nM FTase, 50 mM HEPPSO pH 7.8, 5 mM TCEP, 5 mM MgCl2, 10 μM ZnCl
Outline: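 Dansyl-TKCxxx peptides (0.4–10 μM) with saturating FPP 10 μM, 50 mM HEPPSO pH 7.8, 5 mM TCEP, 5 mM MgCl2, 10 μM ZnCl, 25 °C. FTase (25–300 nM) started the reaction. Dansyl fluorescence (ex 340, em 520 nm) followed to endpoint (~2–6 h). Rates converted to product using endpoint fluorescence. kcat/Km from linear or Michaelis–Menten fit of V/[E] versus peptide.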

Q: With CC[C@H](C)[C@H](NC(=O)[C@H](CS)NC(=O)[C@H](CCCCN)NC(=O)[C@@H](NS(=O)(=O)c1cccc2c(N(C)C)cccc12)[C@@H](C)O)C(=O)N[C@H](C(=O)N[C@@H](C)C(=O)O)C(C)C [CIVA] (Dansyl-TKCIVA-OH) as the compound, how does the Kd (FTase·I2 complex) read?
A: 5 ± 2 nM

Q: Which Kd (FTase·I2 complex) does the source give for CC[C@H](C)[C@H](NC(=O)[C@H](CO)NC(=O)[C@H](CS)NC(=O)[C@H](CCCCN)NC(=O)[C@@H](NS(=O)(=O)c1cccc2c(N(C)C)cccc12)[C@@H](C)O)C(=O)N[C@@H](CCSC)C(=O)O [CSIM] (Dansyl-TKCSIM-OH) here?
A: 6 ± 2 nM

Q: CAKS was tested. Which kfarn [1] did it give?
A: 2.3 ± 0.2 s⁻¹

Q: CALQ was tested. Which “kcat/KM^peptide” value [2] did it give?
A: 12000 ± 2000 M⁻¹ s⁻¹

Q: Which “kcat/KM^peptide” value [2] does the source give for CALV here?
A: 100 ± 20 M⁻¹ s⁻¹

Q: With CAVL as the compound, how does the kfarn [1] read?
A: 0.91 ± 0.09 s⁻¹

Q: With CDVK as the compound, how does the “kcat/KM^peptide” value [2] read?
A: 3600 ± 800 M⁻¹ s⁻¹

Q: For CEIQ, which “kcat/KM^peptide” value [2] is on record?
A: 3100 ± 600 M⁻¹ s⁻¹

Q: With CFPS as the compound, how does the “kcat/KM^peptide” value [2] read?
A: 4700 ± 500 M⁻¹ s⁻¹

Q: CFTN was tested. Which “kcat/KM^peptide” value [2] did it give?
A: 970 ± 70 M⁻¹ s⁻¹

Q: CFVN was tested. Which “kcat/KM^peptide” value [2] did it give?
A: 2100 ± 700 M⁻¹ s⁻¹

Q: CGIA was tested. Which kcat/Km [2] did it give?
A: 160 ± 50 M⁻¹ s⁻¹

Q: CGLF was tested. Which kcat/Km [2] did it give?
A: 450 ± 60 M⁻¹ s⁻¹

Q: For CGLY, which kcat/Km [2] is on record?
A: 1000 ± 100 M⁻¹ s⁻¹

Q: CGVV was tested. Which “kcat/KM^peptide” value [2] did it give?
A: 90 ± 30 M⁻¹ s⁻¹

Q: CHIM was tested. Which “kcat/KM^peptide” value [2] did it give?
A: 3300 ± 400 M⁻¹ s⁻¹

Q: CHIQ was tested. Which “kcat/KM^peptide” value [2] did it give?
A: 2200 ± 600 M⁻¹ s⁻¹

Q: Which “kcat/KM^peptide” value [2] does the source give for CHLM here?
A: 2000 ± 300 M⁻¹ s⁻¹

Q: CHLS was tested. Which “kcat/KM^peptide” value [2] did it give?
A: 460 ± 20 M⁻¹ s⁻¹

Q: With CHVM as the compound, how does the “kcat/KM^peptide” value [2] read?
A: 10000 ± 8000 M⁻¹ s⁻¹

Q: For CHVQ, which “kcat/KM^peptide” value [2] is on record?
A: 4500 ± 800 M⁻¹ s⁻¹

Q: How did the “kcat/KM^peptide” value [2] turn out when CKIV was run?
A: 870 ± 70 M⁻¹ s⁻¹

Q: How did the “kcat/KM^peptide” value [2] turn out when CLLV was run?
A: 100 ± 60 M⁻¹ s⁻¹

Q: CLML was tested. Which kcat/Km [2] did it give?
A: 150 ± 20 M⁻¹ s⁻¹

Q: Which “kcat/KM^peptide” value [2] does the source give for CNLK here?
A: 6300 ± 1600 M⁻¹ s⁻¹

Q: With CNLM as the compound, how does the kcat/Km [2] read?
A: 1000 ± 300 M⁻¹ s⁻¹

Q: With CPLG as the compound, how does the kfarn [1] read?
A: 0.019 ± 0.001 s⁻¹

Q: For CQTA, which kcat/Km [2] is on record?
A: 530 ± 20 M⁻¹ s⁻¹

Q: For CSEA, which kfarn [1] is on record?
A: 0.020 ± 0.002 s⁻¹

Q: For CSLA, which “kcat/KM^peptide” value [2] is on record?
A: 2500 ± 300 M⁻¹ s⁻¹

Q: CSLH was tested. Which “kcat/KM^peptide” value [2] did it give?
A: 210 ± 10 M⁻¹ s⁻¹

Q: Which kcat/Km [2] does the source give for CSVQ here?
A: 1200 ± 400 M⁻¹ s⁻¹

Q: Which “kcat/KM^peptide” value [2] does the source give for CTIV here?
A: 7200 ± 800 M⁻¹ s⁻¹

Q: With CTVF as the compound, how does the kcat/Km [2] read?
A: 1300 ± 100 M⁻¹ s⁻¹

Q: Which “kcat/KM^peptide” value [2] does the source give for CTVS here?
A: 5800 ± 1200 M⁻¹ s⁻¹

Q: Which “kcat/KM^peptide” value [2] does the source give for CVHF here?
A: 460 ± 40 M⁻¹ s⁻¹

Q: Which kfarn [1] does the source give for CVLL here?
A: 0.83 ± 0.08 s⁻¹

Q: For CVLQ, which kcat/Km [2] is on record?
A: 780 ± 30 M⁻¹ s⁻¹

Q: How did the kcat/Km [2] turn out when CVQM was run?
A: 270 ± 30 M⁻¹ s⁻¹

Q: How did the kfarn [1] turn out when CVSS was run?
A: 0.097 ± 0.009 s⁻¹

Q: CYIS was tested. Which “kcat/KM^peptide” value [2] did it give?
A: 12000 ± 5000 M⁻¹ s⁻¹

Q: How did the “kcat/KM^peptide” value [2] turn out when CYLA was run?
A: 4700 ± 300 M⁻¹ s⁻¹

Q: What does the source list for TKCYSN?
A: kfarn [1]: 0.0025 ± 0.0002 s⁻¹; kfarn ([1]; listed as TKCYSN): 0.0025 s⁻¹

— publication PMC2916699 (Journal of molecular biology, 2009)
